In brackets after ≈: the same amount, converted by molar mass.
What was measured:
[1] = test system: Streptococcus mutans; assay: Compound is evaluated for the effect of saliva upon the antiplaque activity of the compound at 0% of saliva and at 0.025 percentage of compound; - = No plaque accumulation; type: functional, organism-based
Summary of the method: (§1)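 Hydroxylapatite plate antiplaque assay against S. mutans run for 48 h, with two 1-min exposures to aqueous compound per 24 h. Growth medium contained 0, 5 or 50% pooled human saliva (paraffin-stimulated, centrifuged, filtered, membrane-sterilized). Plaque was stained with FD&C Red No. 3 and graded none, slight or moderate. Staining potential was scored on plates run without inoculum and graded none or slight.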

[2] = test system: Streptococcus mutans; assay: Compound is evaluated for the effect of saliva upon the antiplaque activity of the compound at 50% of saliva and at 0.025 percentage of compound; - = No staining; type: functional, organism-based; summary of the method: as §1
[3] = test system: Streptococcus mutans; assay: Compound is evaluated for the effect of saliva upon the antiplaque activity of the compound at 50% of saliva and at 0.05 percentage of compound; - = No plaque accumulation; type: functional, organism-based; summary of the method: as §1
[4] = test system: Pseudomonas aeruginosa; assay: Minimum antimicrobial inhibitory concentration against Pseudomonas aeruginosa MGH-2; type: functional
Summary of the method: (§2)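 Serial twofold tube dilution in tryptose phosphate broth. Each compound was prepared as a 1000 μg/mL aqueous stock and diluted in double-strength broth, then 2×10^5 cells were added. Tubes were incubated aerobically at 37 °C for 24 h. The MIC was taken as the lowest concentration with no visible growth.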

[5] = Compound is evaluated for stain index; type: functional
Summary of the method: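 Ratio of the minimum concentration staining a plaque-free ceramic hydroxylapatite plate to the minimum plaque-inhibiting concentration, both run under the same conditions. Plates got two 1-min soaks (0.1–0.001%), each followed by air-drying, then a water rinse. They were then held 24 h anaerobically at 37 °C in sucrose beef-extract medium, with or without S. mutans OMZ-61, repeated once. Staining was 1-min 1% FD&C Red No. 3, scored visually.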

[6] = test system: Proteus mirabilis; assay: Minimum antimicrobial inhibitory concentration against Proteus mirabilis MGH-1; type: functional; summary of the method: as §2
[7] = test system: Escherichia coli; assay: Minimum inhibitory concentration against Escherichia coli (Vogel); type: functional; summary of the method: as §2
[8] = test system: Streptococcus mutans; assay: Compound is evaluated for the effect of saliva upon the antiplaque activity of the compound at 0% of saliva and at 0.01 percentage of compound; - = No plaque accumulation; type: functional, organism-based; summary of the method: as §1
[9] = test system: Streptococcus mutans; assay: Compound is evaluated for the effect of saliva upon the antiplaque activity of the compound at 0% of saliva and at 0.025 percentage of compound; - = No staining; type: functional, organism-based; summary of the method: as §1
[10] = test system: Streptococcus mutans; assay: Compound is evaluated for plaque-bactericidal index (PBI) against Streptococcus mutans 10449; type: functional
[11] = test system: Streptococcus mutans; assay: Compound is evaluated for the effect of saliva upon the antiplaque activity of the compound at 50% of saliva and at 0.025 percentage of compound; - = No plaque accumulation; type: functional, organism-based; summary of the method: as §1
[12] = test system: Staphylococcus aureus; assay: Minimum antimicrobial inhibitory concentration against Staphylococcus aureus; type: functional; summary of the method: as §2
[13] = test system: Streptococcus mutans; assay: Compound is evaluated for the effect of saliva upon the antiplaque activity of the compound at 0% of saliva and at 0.05 percentage of compound; + = Slight staining; type: functional, organism-based; summary of the method: as §1
[14] = test system: Streptococcus mutans; assay: Compound is evaluated for the effect of saliva upon the antiplaque activity of the compound at 50% of saliva and at 0.01 percentage of compound; - = No plaque accumulation; type: functional, organism-based; summary of the method: as §1
[15] = test system: Streptococcus mitis; assay: Compound is evaluated for plaque-bactericidal index (PBI) against Streptococcus mitis 90557
[16] = test system: Streptococcus sanguinis; assay: Compound is evaluated for plaque-bactericidal index (PBI) against Streptococcus sanguis 10558
[17] = test system: Streptococcus mutans; assay: Compound is evaluated for the effect of saliva upon the staining potential of the compound at 0% of saliva and at 0.01 percentage of compound; - = No staining; type: functional, organism-based; summary of the method: as §1
[18] = test system: Actinomyces viscosus; assay: Compound is evaluated for plaque-bactericidal index (PBI) against Actinomyces viscosus M-100; type: functional
[19] = test system: Streptococcus mutans; assay: Compound is evaluated for the inhibition of plaque-forming enzyme of Streptococcus mutans OMZ-61; type: functional
Summary of the method: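 S. mutans OMZ-61 was grown anaerobically at 37 °C for 24 h in glucose medium. The cell-free filtrate, adjusted to pH 5.5, served as the dextran/levan sucrase source. Reactions contained 3 μmol 14C-sucrose in citrate phosphate buffer pH 5.5 with 4% EtOH and ran 2 h at 37 °C. MeOH-insoluble polysaccharide was counted by scintillation. Compounds were tested at 50, 160 and 500 μg base/mL, with lower levels if needed, and I50 was read graphically.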

[20] = test system: Streptococcus mutans; assay: Minimum plaque inhibitory concentration using a standard test organism, Streptococcus mutans OMZ-61; type: functional, organism-based
Summary of the method: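 Ceramic hydroxylapatite plates were soaked twice for 1 min each in compound at […] (aqueous), air-dried and rinsed, then hung in sucrose beef-extract medium (pH 7.0) inoculated with late-log S. mutans OMZ-61. Incubation was anaerobic at 37 °C for 24 h, and treatment plus reinoculation were repeated for a second 24 h. Plaque was stained with 1% FD&C Red No. 3 and scored visually. The value is the lowest concentration giving no plaque while medium growth matched control.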

[21] = test system: Streptococcus mutans; assay: Compound is evaluated for the effect of saliva upon the antiplaque activity of the compound at 50% of saliva and at 0.01 percentage of compound; - = No staining; type: functional, organism-based; summary of the method: as §1
[22] = test system: Actinomyces viscosus; assay: Compound is evaluated for minimal bactericidal concentration against plaque formation for Actinomyces viscosus; type: functional, organism-based
Summary of the method: (§3)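 Preformed in vitro plaques of S. mutans NCTC 10449 or A. viscosus M-100 were grown on ceramic hydroxylapatite under anaerobic conditions at 37 °C in sucrose-supplemented medium. Plaques were immersed for 30 min at 37 °C in compound at 0.3–20 mM, rinsed, and moved to broth containing bromocresol purple. Kill was judged by no acid production, no turbidity increase and no growth on plating at 48 h. Plaques were run in quadruplicate.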

[23] = test system: Streptococcus mutans; assay: Compound is evaluated for the growth inhibition of Streptococcus mutans OMZ-61; type: functional
[24] = test system: Klebsiella pneumoniae; assay: Minimum inhibitory concentration against Klebsiella pneumonia 39645; type: functional; summary of the method: as §2
[25] = test system: Streptococcus mutans; assay: Compound is evaluated for minimal bactericidal concentration against plaque formation for Streptococcus mutans; type: functional, organism-based; summary of the method: as §3
[26] = test system: Actinomyces naeslundii; assay: Compound is evaluated for plaque-bactericidal index (PBI) against Actinomyces naeslundii 631; type: functional
[27] = test system: Streptococcus mutans; assay: Compound is evaluated for the effect of saliva upon the antiplaque activity of the compound at 50% of saliva and at 0.05 percentage of compound; + = Slight staining; type: functional, organism-based; summary of the method: as §1
[28] = test system: Escherichia coli; assay: Antimicrobial minimum inhibitory concentration against Escherichia coli AB1932-1; type: functional; summary of the method: as §2
[29] = test system: Escherichia coli; assay: Antimicrobial minimum inhibitory concentration against Escherichia coli 100/B22; type: functional; summary of the method: as §2
[30] = test system: Streptococcus mutans; assay: Compound is evaluated for the effect of saliva upon the antiplaque activity of the compound at 0% of saliva and at 0.05 percentage of compound; - = No plaque accumulation; type: functional, organism-based; summary of the method: as §1
[31] = test system: Streptococcus mutans; assay: Compound is evaluated for the effect of saliva upon the antiplaque activity at 0% of saliva and at 0.025 percentage of compound; - = No plaque accumulation; type: functional, organism-based; summary of the method: as §1
[32] = test system: Streptococcus mutans; assay: Compound is evaluated for the effect of saliva upon the antiplaque activity at 50% of saliva and at 0.01 percentage of compound; - = No staining; type: functional, organism-based; summary of the method: as §1
[33] = test system: Streptococcus mutans; assay: Compound is evaluated for the effect of saliva upon the antiplaque activity at 50% of saliva and at 0.01 percentage of compound; + = Slight plaque accumulation; type: functional, organism-based; summary of the method: as §1
[34] = test system: Streptococcus mutans; assay: Compound is evaluated for the effect of saliva upon the antiplaque activity at 50% of saliva and at 0.025 percentage of compound; - = No plaque accumulation; type: functional, organism-based; summary of the method: as §1
[35] = test system: Streptococcus mutans; assay: Compound is evaluated for the effect of saliva upon the antiplaque activity at 50% of saliva and at 0.025 percentage of compound; + = Slight staining; type: functional, organism-based; summary of the method: as §1
[36] = test system: Proteus mirabilis; assay: Compound is evaluated for the antimicrobial minimum inhibitory concentration against Proteus mirabilis MGH-1; type: functional; summary of the method: as §2
[37] = test system: Streptococcus mutans; assay: Compound is evaluated for the effect of saliva upon the staining potential at 0% of saliva and at 0.01 percentage of compound; + = Slight staining; type: functional, organism-based; summary of the method: as §1
[38] = test system: Streptococcus mutans; assay: Compound is evaluated for the effect of saliva upon the antiplaque activity at 50% of saliva and at 0.05 percentage of compound; - = No plaque accumulation; type: functional, organism-based; summary of the method: as §1
[39] = test system: Streptococcus sanguinis; assay: Compound is evaluated for plaque-bactericidal index (PBI) against Streptococcus sanguis 10558; type: functional
[40] = test system: Streptococcus mutans; assay: Compound is evaluated for the effect of saliva upon the antiplaque activity at 0% of saliva and at 0.01 percentage of compound; - = No plaque accumulation; type: functional, organism-based; summary of the method: as §1
[41] = test system: Staphylococcus aureus; assay: Compound is evaluated for the antimicrobial minimum inhibitory concentration against Staphylococcus aureus (Smith); type: functional; summary of the method: as §2
[42] = test system: Streptococcus mutans; assay: Compound is evaluated for the effect of saliva upon the antiplaque activity at 0% of saliva and at 0.05 percentage of compound; - = No plaque accumulation; type: functional, organism-based; summary of the method: as §1
[43] = test system: Streptococcus mutans; assay: Compound is evaluated for the effect of saliva upon the antiplaque activity at 0% of saliva and at 0.025 percentage of compound; + = Slight staining; type: functional, organism-based; summary of the method: as §1
[44] = test system: Streptococcus mutans; assay: Compound is evaluated for minimum plaque inhibitory concentration using a standard test organism, Streptococcus mutans OMZ-61; type: functional
Summary of the method: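 S. mutans OMZ-61 in pH 7.0 beef extract–trypticase medium with 0.5% sucrose. Sterile ceramic hydroxylapatite plates got two 1-min soaks in 0.1–0.001% compound, each followed by 1-min air-drying, then a 5-min water rinse. Plates were put in inoculated medium at 37 °C anaerobically for 24 h. The cycle was repeated for a second 24 h. Plaque was stained with 1% FD&C Red No. 3. Value is the lowest concentration completely preventing plaque.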

[45] = test system: Streptococcus mutans; assay: Compound is evaluated for the effect of saliva upon the antiplaque activity at 50% of saliva and at 0.05 percentage of compound; + = Slight staining; type: functional, organism-based; summary of the method: as §1
[46] = test system: Pseudomonas aeruginosa; assay: Compound is evaluated for the antimicrobial minimum inhibitory concentration against Pseudomonas aeruginosa MGH-1; type: functional
[47] = test system: Streptococcus mutans; assay: Compound is evaluated for the effect of saliva upon the antiplaque activity at 0% of saliva and at 0.05 percentage of compound; + = Slight staining; type: functional, organism-based; summary of the method: as §1

Compound: CCCCCCCCN=c1ccn(CCCCCCCCCCn2ccc(=NCCCCCCCC)cc2)cc1.Cl.Cl [OCTENIDINE HYDROCHLORIDE]
- Plaque accum [1]: No plaque accumulation
- Staining potential [2]: No staining
- Plaque accum [3]: No plaque accumulation
- MIC [4]: 3.9 µg/mL
- Stain index [5]: 10
- MIC [6]: 2 µg/mL
- MIC [7]: 1 µg/mL
- Plaque accum [8]: No plaque accumulation
- Staining potential [9]: No staining
- PBI [10]: 25.6
- Plaque accum [11]: No plaque accumulation
- MIC [12]: 1 µg/mL
- Staining potential [13]: No staining
- Plaque accum [14]: No plaque accumulation
- PBI [15]: 32
- PBI [16]: 32
- Staining potential [17]: No staining
- PBI [18]: 19.2
- I50 [19]: 31 (ug of base) ml-1
- Concentration [20]: 0.005%
- Staining potential [21]: No staining
- Concentration [22]: 1.6 mM
- MIC [23]: 1 (ug of base) ml-1
- MIC [24]: 2 µg/mL
- Concentration [25]: 3.2 mM
- PBI [26]: 19.2
- Staining potential [27]: No staining
- MIC [28]: 1 µg/mL
- MIC [29]: 1 µg/mL
- Plaque accum [30]: No plaque accumulation

Compound: N=C(NCCCCCCNC(=N)NC(=N)Nc1ccc(Cl)cc1)NC(=N)Nc1ccc(Cl)cc1 [CHLORHEXIDINE]
- Plaque accum [31]: No plaque accumulation
- Staining potential [32]: No staining
- Plaque accum [33]: No plaque accumulation
- Plaque accum [34]: No plaque accumulation
- Staining potential [35]: No staining
- MIC [36]: 15.6 µg/mL (≈ 30.9 µM)
- Staining potential [37]: No staining
- Stain index [5]: 1
- Plaque accum [38]: No plaque accumulation
- MIC [7]: 0.5 µg/mL (≈ 0.989 µM)
- PBI [39]: 32
- Plaque accum [40]: No plaque accumulation
- PBI [10]: 25.6
- MIC [41]: 0.2 µg/mL (≈ 0.396 µM)
- Plaque accum [42]: No plaque accumulation
- PBI [18]: 19.2
- Staining potential [43]: No staining
- Concentration [22]: 1.6 mM
- MIC [24]: 3.9 µg/mL (≈ 7.72 µM)
- Min plague Inhibitory [44]: 0.005%
- Concentration [25]: 3.2 mM
- PBI [26]: 19.2
- Staining potential [45]: No staining
- MIC [46]: 15.6 µg/mL (≈ 30.9 µM)
- MIC [28]: 0.5 µg/mL (≈ 0.989 µM)
- Staining potential [47]: No staining
- MIC [29]: 1 µg/mL (≈ 1.98 µM)
